Legend:
[1] = target: Serine/threonine-protein kinase B-raf (Homo sapiens, UniProt P15056, V600E); assay: Inhibition of BRAF V600E mutant
Outline: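 Purified, isolated V600E BRAF enzyme assayed in vitro; potency reported as IC50.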

[2] = target: Serine/threonine-protein kinase PAK 6 (Homo sapiens) (UniProt Q9NQU5); assay: Inhibition of PAK6 at 1 uM relative to control
[3] = target: T1, Serine/threonine-protein kinase Chk1 (Homo sapiens) (UniProt O14757); assay: Inhibition of CHK1 at 1 uM relative to control
T1 sequence (whole entry): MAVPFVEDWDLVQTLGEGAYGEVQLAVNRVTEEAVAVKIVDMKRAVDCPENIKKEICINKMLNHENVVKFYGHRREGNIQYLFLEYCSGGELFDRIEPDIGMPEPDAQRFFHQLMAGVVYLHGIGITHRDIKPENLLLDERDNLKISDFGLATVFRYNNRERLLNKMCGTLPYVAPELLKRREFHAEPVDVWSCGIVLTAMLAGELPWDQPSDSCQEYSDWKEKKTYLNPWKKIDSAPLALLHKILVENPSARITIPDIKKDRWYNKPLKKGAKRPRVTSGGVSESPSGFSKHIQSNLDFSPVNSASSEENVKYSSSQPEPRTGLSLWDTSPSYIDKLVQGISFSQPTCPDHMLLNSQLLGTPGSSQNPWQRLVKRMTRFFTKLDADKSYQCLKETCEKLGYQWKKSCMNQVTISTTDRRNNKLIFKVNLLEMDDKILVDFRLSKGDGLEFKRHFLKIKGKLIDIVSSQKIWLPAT

[4] = target: Ribosomal protein S6 kinase beta-1 (Homo sapiens) (UniProt P23443); assay: Inhibition of S6K1 at 1 uM relative to control
Chain of Ribosomal protein S6 kinase beta-1 (Homo sapiens) (P23443 whole entry, looked up): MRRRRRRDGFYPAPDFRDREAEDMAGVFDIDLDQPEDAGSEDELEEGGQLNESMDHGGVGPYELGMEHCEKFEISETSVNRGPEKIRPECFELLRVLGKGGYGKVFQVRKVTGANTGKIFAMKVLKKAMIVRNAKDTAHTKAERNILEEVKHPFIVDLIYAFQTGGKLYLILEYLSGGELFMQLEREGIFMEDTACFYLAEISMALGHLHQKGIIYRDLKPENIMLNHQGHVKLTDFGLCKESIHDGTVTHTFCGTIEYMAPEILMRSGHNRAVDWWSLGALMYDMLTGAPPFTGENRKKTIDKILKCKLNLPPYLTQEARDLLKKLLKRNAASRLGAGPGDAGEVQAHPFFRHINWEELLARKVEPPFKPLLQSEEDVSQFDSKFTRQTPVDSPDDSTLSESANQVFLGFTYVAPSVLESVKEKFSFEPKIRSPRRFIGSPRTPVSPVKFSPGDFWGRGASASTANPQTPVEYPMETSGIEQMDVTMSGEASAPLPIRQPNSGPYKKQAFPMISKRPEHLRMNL

[5] = target: Serine/threonine-protein kinase pim-3 (Homo sapiens) (UniProt Q86V86); assay: Inhibition of PIM3 at 1 uM relative to control

Chain of Serine/threonine-protein kinase PAK 6 (Homo sapiens) (Q9NQU5 whole entry, looked up): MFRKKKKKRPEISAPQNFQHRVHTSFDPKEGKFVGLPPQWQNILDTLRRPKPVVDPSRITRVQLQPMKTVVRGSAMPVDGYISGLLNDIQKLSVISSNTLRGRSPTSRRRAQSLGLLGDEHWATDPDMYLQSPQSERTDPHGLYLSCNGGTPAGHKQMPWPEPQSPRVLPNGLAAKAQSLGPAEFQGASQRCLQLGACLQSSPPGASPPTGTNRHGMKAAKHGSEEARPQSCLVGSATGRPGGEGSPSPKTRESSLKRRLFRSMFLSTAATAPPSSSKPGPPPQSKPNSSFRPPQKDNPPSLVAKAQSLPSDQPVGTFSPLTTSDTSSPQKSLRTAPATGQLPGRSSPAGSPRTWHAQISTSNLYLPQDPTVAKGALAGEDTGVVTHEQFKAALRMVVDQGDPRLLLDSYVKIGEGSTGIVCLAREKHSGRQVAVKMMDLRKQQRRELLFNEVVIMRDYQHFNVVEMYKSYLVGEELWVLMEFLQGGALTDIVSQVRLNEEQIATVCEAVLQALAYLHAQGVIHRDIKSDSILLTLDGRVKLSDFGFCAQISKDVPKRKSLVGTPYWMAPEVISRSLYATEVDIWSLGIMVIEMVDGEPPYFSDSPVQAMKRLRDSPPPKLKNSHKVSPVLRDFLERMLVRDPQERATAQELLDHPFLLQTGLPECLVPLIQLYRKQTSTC
Chain of Serine/threonine-protein kinase B-raf (P15056 2-766 V600E limits assumed): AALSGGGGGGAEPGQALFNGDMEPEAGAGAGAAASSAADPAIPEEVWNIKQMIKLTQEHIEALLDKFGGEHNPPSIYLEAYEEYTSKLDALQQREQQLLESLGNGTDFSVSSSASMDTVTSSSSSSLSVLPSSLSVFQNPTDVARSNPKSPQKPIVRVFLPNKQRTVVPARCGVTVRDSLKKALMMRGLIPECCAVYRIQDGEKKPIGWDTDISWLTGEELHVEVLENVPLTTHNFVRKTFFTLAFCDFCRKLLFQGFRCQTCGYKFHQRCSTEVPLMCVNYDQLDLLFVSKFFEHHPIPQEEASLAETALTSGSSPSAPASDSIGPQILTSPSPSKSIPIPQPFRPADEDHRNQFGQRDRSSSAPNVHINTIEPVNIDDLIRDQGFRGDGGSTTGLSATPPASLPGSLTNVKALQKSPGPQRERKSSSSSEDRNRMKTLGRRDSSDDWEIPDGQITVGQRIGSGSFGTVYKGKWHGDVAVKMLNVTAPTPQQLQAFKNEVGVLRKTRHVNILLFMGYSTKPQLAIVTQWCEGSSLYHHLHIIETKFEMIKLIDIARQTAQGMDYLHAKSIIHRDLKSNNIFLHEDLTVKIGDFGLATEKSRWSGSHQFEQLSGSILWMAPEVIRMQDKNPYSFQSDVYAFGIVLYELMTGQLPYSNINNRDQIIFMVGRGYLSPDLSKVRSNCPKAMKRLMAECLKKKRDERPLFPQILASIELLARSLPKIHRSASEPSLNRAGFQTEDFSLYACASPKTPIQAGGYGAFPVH

IC50 [1] [µM]	residual activity [2] [%]	residual activity [3] [%]	residual activity [4] [%]	residual activity [5] [%]	SMILES
0.079	75	75	100	75	CC(C)(C)c1cccc(NC(=O)Nc2ccc(Oc3ccnc4[nH]c(=O)[nH]c34)c3ccccc23)c1
0.037	100	100	75	100	O=C(Nc1cc(C(F)(F)F)ccc1F)Nc1ccc(Oc2ccnc3[nH]c(=O)[nH]c23)c2ccccc12
0.001	100	100	100	100	CSc1cc(Oc2ccnc3[nH]c(=O)[nH]c23)ccc1NC(=O)Nc1cccc(C(F)(F)F)c1

— ChEMBL document CHEMBL1136991, “Novel potent BRAF inhibitors: toward 1 nM compounds through optimization of the central phenyl ring” (J Med Chem, 2009)
